Experimental data reported in ChEMBL document CHEMBL1123266, “Antibacterial activity of phosphono dipeptides related to alafosfalin” (J Med Chem, 1986).
≈ marks a conversion by molar mass, not a printed value.

What was measured:
Serratia marcescens [1] = test: Minimum inhibitory concentration (MIC) to control the growth of Serratia marcescens strain PCM 549.; format: functional
Procedure, shortened: (§1)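 Doubling dilutions of compound were made in a defined liquid peptide medium free of peptide-mimetic antagonists, final 0.065–512 μg/mL. The inoculum was an overnight 37 °C culture diluted to about 4 × 10^6 cfu/mL, incubated overnight at 37 °C. Non-turbid samples were subcultured (0.1 mL) onto solid peptide-medium agar and incubated overnight at 37 °C to assign MIC.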

Bacillus subtilis [2] = test: Minimum inhibitory concentration (MIC) to control the growth of Bacillus subtilis strain PCM 1949.; format: functional; procedure, shortened: as §1
Escherichia coli [3] = test: Minimum inhibitory concentration (MIC) to control the growth of Escherichia coli strain PCM 2057; format: functional; procedure, shortened: as §1
Escherichia coli [4] = test: Concentration (IC50) to inhibit the growth of Escherichia coli.; format: functional, organism-based
Procedure, shortened: (§2)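 Broth dilution in a defined liquid peptide medium lacking antagonists of small peptide mimetics. Inocula were overnight cultures grown in this medium at 37 °C and diluted to about 4 × 10^6 cfu/mL. Compound was tested as a doubling dilution series, final 0.065–512 μg/mL, incubated overnight at 37 °C. Turbidity was read, and IC50 is the concentration reducing 24-h growth to 50% of control.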

Enterococcus faecalis [5] = test: Minimum inhibitory concentration (MIC) to control the growth of Streptococcus faecalis strain PCM 896; format: functional; procedure, shortened: as §1
Staphylococcus aureus [6] = test: Minimum inhibitory concentration (MIC) to control the growth of Staphylococcus aureus strain PCM 2054.; format: functional; procedure, shortened: as §1
Serratia marcescens [7] = test: Concentration (IC50) to inhibit the growth of Serratia marcescens.; format: functional, organism-based; procedure, shortened: as §2
Enterococcus faecalis [8] = test: Concentration (IC50) to inhibit the growth of Streptococcus faecalis.; format: functional, organism-based; procedure, shortened: as §2
Klebsiella aerogenes [9] = test: Minimum inhibitory concentration (MIC) to control the growth of Klebsiella aerogenes strain PCM 2063; format: functional; procedure, shortened: as §1
Bacillus subtilis [10] = test: Concentration (IC50) to inhibit the growth of Bacillus subtilis; format: functional, organism-based; procedure, shortened: as §2
Klebsiella aerogenes [11] = test: Concentration (IC50) to inhibit the growth of Klebsiella aerogenes.; format: functional, organism-based; procedure, shortened: as §2
Staphylococcus aureus [12] = test: Concentration (IC50) to inhibit the growth of Staphylococcus aureus.; format: functional, organism-based; procedure, shortened: as §2

| SMILES | MIC (Serratia marcescens [1]) [µg/mL] | MIC (Bacillus subtilis [2]) [µg/mL] | MIC (Escherichia coli [3]) [µg/mL] | IC50 (Escherichia coli [4]) [µg/mL] | MIC (Enterococcus faecalis [5]) [µg/mL] | MIC (Staphylococcus aureus [6]) [µg/mL] | IC50 (Serratia marcescens [7]) [µg/mL] | IC50 (Enterococcus faecalis [8]) [µg/mL] | MIC (Klebsiella aerogenes [9]) [µg/mL] | IC50 (Bacillus subtilis [10]) [µg/mL] | IC50 (Klebsiella aerogenes [11]) [µg/mL] | IC50 (Staphylococcus aureus [12]) [µg/mL] |
| --- | --- | --- | --- | --- | --- | --- | --- | --- | --- | --- | --- | --- |
| COc1ccc(CC(NC(=O)C(N)CC(C)C)P(=O)(O)O)cc1OC (stereo unspecified) | > 512 | > 512 | > 512 | > 512 | > 512 | > 512 | > 512 | > 512 | > 512 | > 512 | > 512 | > 512 |
| COc1ccc(CC(NC(=O)C(C)N)P(=O)(O)O)cc1OC (stereo unspecified) | > 512 | > 512 | > 512 | > 512 | > 512 | > 512 | > 512 | > 512 | > 512 | > 512 | > 512 | > 512 |
| CC(C)CC(N)C(=O)NC(Cc1ccccc1)P(=O)(O)O (stereo unspecified) | > 512 | > 512 | > 512 | > 512 | > 512 | > 512 | > 512 | > 512 | > 512 | 0.065 (≈ 0.207 µM) | > 512 | 0.6 (≈ 1.91 µM) |
| CC(C)CC(N)C(=O)NC1(P(=O)(O)O)CCCCC1 (stereo unspecified) | > 512 | > 512 | > 512 | > 512 | > 512 | > 512 | > 512 | > 512 | > 512 | 5.6 (≈ 19.2 µM) | > 512 | 0.065 (≈ 0.222 µM) |
| CC(N)C(=O)NC(C1CCCC1)P(=O)(O)O (stereo unspecified) | > 512 | > 512 | > 512 | > 512 | > 512 | > 512 | > 512 | 16 (≈ 63.9 µM) | > 512 | > 512 | > 512 | 512 (≈ 2050 µM) |
| CC(C)CC(N)C(=O)NC(C)(C)P(=O)(O)O (stereo unspecified) | > 512 | 256 (≈ 1010 µM) | 64 (≈ 254 µM) | 35 (≈ 139 µM) | 8 (≈ 31.7 µM) | 256 (≈ 1010 µM) | 384 (≈ 1520 µM) | 4.4 (≈ 17.4 µM) | 256 (≈ 1010 µM) | 45 (≈ 178 µM) | 4.4 (≈ 17.4 µM) | 48 (≈ 190 µM) |
| CC(N)C(=O)NC(C)(C)P(=O)(O)O (stereo unspecified) | > 512 |  | 64 (≈ 305 µM) | 5.6 (≈ 26.6 µM) | 8 (≈ 38.1 µM) | 256 (≈ 1220 µM) | 48 (≈ 228 µM) | 19 (≈ 90.4 µM) | 256 (≈ 1220 µM) | 16 (≈ 76.1 µM) | 512 (≈ 2440 µM) | 282 (≈ 1340 µM) |
| CC(N)C(=O)NC(C(C)(C)C)P(=O)(O)O (stereo unspecified) | > 512 | > 512 | > 512 | > 512 | > 512 | > 512 | > 512 | > 512 | > 512 | > 512 | > 512 | > 512 |
| CC(C)CC(N)C(=O)NC(CC(C)C)P(=O)(O)O (stereo unspecified) | > 512 | > 512 | > 512 | 307 (≈ 1100 µM) | > 512 | 512 (≈ 1830 µM) | 64 (≈ 228 µM) | > 512 | > 512 | 32 (≈ 114 µM) | > 512 | 104 (≈ 371 µM) |
| CC(C)CC(NC(=O)C(C)N)P(=O)(O)O (stereo unspecified) | > 512 | > 512 | > 512 | > 512 | > 512 | 256 (≈ 1070 µM) | > 512 | 90 (≈ 378 µM) | > 512 | 153 (≈ 642 µM) | > 512 | 48 (≈ 201 µM) |
| CC(C)CC(N)C(=O)NC(C1CCCC1)P(=O)(O)O (stereo unspecified) | 128 (≈ 438 µM) | > 512 | > 512 | > 512 | > 512 | > 512 | 64 (≈ 219 µM) | > 512 | > 512 | 435 (≈ 1490 µM) | > 512 | 6 (≈ 20.5 µM) |
